Where two headings read alike, the source gives them in different places.
Assays:
Kvβ1 [1] = molecular target: T1, Kvβ1 (Rattus norvegicus, UniProt P63144, C7A); assay: inside-out patch clamp dose-response; type: cell-based
Kvβ2 [2] = molecular target: T2, Kvβ2 (Rattus norvegicus, UniProt P62483, W272A); assay: scintillation proximity assay, competition with 3H-cortisone; settings: read-out: % reduction of cortisone binding at 250 μM
T2 sequence (P62483 36-361 W272A): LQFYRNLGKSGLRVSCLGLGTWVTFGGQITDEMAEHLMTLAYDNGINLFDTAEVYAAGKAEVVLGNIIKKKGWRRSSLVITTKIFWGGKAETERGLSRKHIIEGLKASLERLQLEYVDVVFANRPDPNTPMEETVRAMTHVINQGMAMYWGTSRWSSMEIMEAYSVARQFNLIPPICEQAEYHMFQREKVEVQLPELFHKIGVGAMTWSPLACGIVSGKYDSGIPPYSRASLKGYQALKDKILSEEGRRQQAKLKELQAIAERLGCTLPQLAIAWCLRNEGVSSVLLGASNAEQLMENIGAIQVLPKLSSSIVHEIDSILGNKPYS

Kvβ2 [3] = molecular target: T2, Kvβ2; assay: as above; settings: read-out: % reduction of cortisone binding at 250 μM; remark: listed apart in the source
Kvβ2 [4] = molecular target: T2, Kvβ2; type: binding
Kvβ1 [5] = molecular target: T1, Kvβ1; assay: inside-out patch clamp dose-response; type: cell-based; remark: listed apart in the source
Method in brief: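 Inside-out patches from Xenopus oocytes injected with mixed mRNAs of rat Kv1.1 and rat Kvβ1 (Cys7→Ala), or with a Kvβ1-Kv1.1 fused chimera. Currents elicited by stepping from −80 mV to +60 mV for 400 ms. Test compound was dissolved in DMSO, diluted into internal buffer (final 1% DMSO) and perfused at several concentrations. ΔIss = rise in steady-state current as a fraction of initial inactivating current. EC50 taken from the dose-response curve.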

T1 sequence (P63144 whole entry C7A): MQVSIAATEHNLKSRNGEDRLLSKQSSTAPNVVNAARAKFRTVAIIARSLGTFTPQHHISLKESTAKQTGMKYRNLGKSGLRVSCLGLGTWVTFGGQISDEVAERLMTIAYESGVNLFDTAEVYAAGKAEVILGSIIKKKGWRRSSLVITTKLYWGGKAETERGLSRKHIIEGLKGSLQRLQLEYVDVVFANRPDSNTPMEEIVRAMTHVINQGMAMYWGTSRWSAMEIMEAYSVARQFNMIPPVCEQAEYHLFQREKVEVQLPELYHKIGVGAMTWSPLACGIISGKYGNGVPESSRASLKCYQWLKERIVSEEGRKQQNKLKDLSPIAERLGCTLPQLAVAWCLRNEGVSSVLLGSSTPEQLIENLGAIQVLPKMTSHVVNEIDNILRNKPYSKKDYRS
T1 sequence (P10499 whole entry partner): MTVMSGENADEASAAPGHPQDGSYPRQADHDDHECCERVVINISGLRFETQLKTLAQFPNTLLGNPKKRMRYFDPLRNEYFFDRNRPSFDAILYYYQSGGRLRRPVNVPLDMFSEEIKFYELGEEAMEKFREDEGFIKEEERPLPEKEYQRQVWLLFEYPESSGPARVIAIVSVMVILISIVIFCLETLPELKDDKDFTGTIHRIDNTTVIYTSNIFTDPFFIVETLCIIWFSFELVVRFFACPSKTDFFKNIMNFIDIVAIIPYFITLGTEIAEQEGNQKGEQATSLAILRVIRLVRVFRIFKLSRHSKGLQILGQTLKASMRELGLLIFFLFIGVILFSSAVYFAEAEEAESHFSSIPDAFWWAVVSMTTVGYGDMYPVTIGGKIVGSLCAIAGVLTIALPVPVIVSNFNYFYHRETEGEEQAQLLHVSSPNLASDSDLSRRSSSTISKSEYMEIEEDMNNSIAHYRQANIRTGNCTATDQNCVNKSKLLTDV

SMILES	EC50 (Kvβ1 [1]) [µM]	inhibition at 250 µM (Kvβ2 [2]) [%]	inhibition at 250 µM (Kvβ2 [3]) [%]	Ki (Kvβ2 [4]) [µM]	EC50 (Kvβ1 [5]) [µM]
CCC(=O)O[C@]1(C(=O)SCF)[C@H](C)C[C@H]2[C@@H]3C[C@H](F)C4=CC(=O)C=C[C@]4(C)[C@@]3(F)[C@@H](O)C[C@@]21C [fluticasone propionate]	0.037 ± 0.0011	98 ± 0.1			
CC(=O)OCC(=O)[C@@]1(O)CC[C@H]2[C@@H]3CCC4=CC(=O)CC[C@]4(C)[C@H]3C(=O)C[C@@]21C [cortisone 21-acetate]	9 ± 1.1		95 ± 0.2		
C[C@]12CCC(=O)C=C1CC[C@@H]1[C@@H]2C(=O)C[C@@]2(C)[C@H]1CC[C@]2(O)C(=O)CO [cortisone]				30 ± 10	46
